# Measurements gathered from unrelated publications.
# Compare with care: the assays were run in different laboratories.
SMILES,assay,system,conditions,logP
O=C1NN=C(N=Cc2ccccc2)C1=NNn1c(-c2ccccc2)nc2ccccc2c1=O,,,,3.39
Nc1nc(-c2ccccc2)nc2[nH]nc(Nc3ccc(C(F)(F)F)cc3)c12,,,,2.85
CCCCC1=NC2(CCCC2)C(=O)N1Cc1ccc(-c2ccccc2S(=O)(=O)Nc2noc(C)c2C)c(COCC)c1,,,,4.26
Clc1cc2c(c3ncccc13)OCN(CCc1ccccc1)C2,,,,4.54
C=C[C@H]1C[N@@]2CC[C@H]1C[C@@H]2[C@@H](O)c1ccnc2ccc(OC)cc12,,water,,2.84
CC1=NN(CNC(=O)c2ccccn2)C(=O)C1=NNn1c(-c2ccccc2)nc2ccccc2c1=O,,,,3.26
Nc1nc2[nH]cc(CCc3ccc(C(=O)N[C@@H](CCC(=O)O)C(=O)O)cc3)c2c(=O)[nH]1,,water,24 h,-0.842
N#Cc1[nH]nnc1-c1csc(-c2ccc(Cl)cc2)n1,potentiometric,,,4.5
CCc1nc(N)nc(N)c1-c1ccc(Cl)cc1,,,,3.14
N#Cc1[nH]nnc1-c1cccc(-c2cc(F)cc(C(F)(F)F)c2)c1,potentiometric,,,5.2
CC1=NN(CNc2ccc(O)cc2)C(=O)C1=NNn1c(-c2ccccc2)nc2ccccc2c1=O,,,,4.19
CC(=O)c1ccccc1,,water,1 h,1.51
CC1=NN(CNc2ccc(Cl)cc2)C(=O)C1=NNn1c(-c2ccccc2)nc2ccccc2c1=O,,,,5.1
CC(C)N1CCN(Cc2cnc(-c3cc(-c4cccc5[nH]ccc45)cc4[nH]ncc34)o2)CC1,,,,4.01
CC1=NN(CNc2ccccc2[N+](=O)[O-])C(=O)C1=NNn1c(-c2ccccc2)nc2ccccc2c1=O,,,,5.08
C=CCN1CC[C@]23c4c5ccc(O)c4O[C@H]2[C@@H](OCCOCCOCCOCCOCCOCCOCCOC)CC[C@@]3(O)[C@H]1C5,,,,1.43
